# Reference: ChEMBL document CHEMBL1125409, “Synthesis and biological activity of acyclic analogues of 5,10-dideaza-5,6,7,8-tetrahydrofolic acid” (J Med Chem, 1992)
# What was measured:
# CCRF-CEM [1] = test: Cytotoxicity against human lymphoblastic leukemic CCRF-CEM cell line was evaluated as the concentration required for 50% inhibition of the growth of the control value; type: functional, cell-based
# In short: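 CCRF-CEM cells in RPMI 1640 with 10% dialyzed FBS, 16 mM HEPES and 8 mM MOPS, seeded at 4.8×10⁴ cells/well. Duplicate wells got graded concentrations diluted from a 4 mg/mL DMSO stock. After 72 h (95% air/5% CO₂), cells were counted on a Coulter counter. IC50 was taken from dose-response curves as 50% growth inhibition versus control.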
# CCRF-CEM [2] = test: Compound was evaluated for reversal of growth inhibition against human lymphoblastic leukemic CCRF-CEM cells at 0.46 uM concentration and with 5 uM of Thymidine; type: functional
# CCRF-CEM [3] = test: Compound was evaluated for reversal of growth inhibition against human lymphoblastic leukemic CCRF-CEM cells at 0.46 uM concentration and with 300 uM of AICA; type: functional
# CCRF-CEM [4] = test: Compound was evaluated for reversal of growth inhibition against human lymphoblastic leukemic CCRF-CEM cells at 0.46 uM concentration and with 100 uM of hypoxanthine; type: functional
# Mus musculus [5] = test: In vivo antitumor activity against lymphosarcoma tumor type was expressed as toxic deaths/total treated mice at 100 mg/kg dose given twice daily for 8 days; 0/9; type: ADME, organism-based; set-up: dose 100 mg/kg; conditions: 192 h
# [6] = In vivo antitumor activity against lymphosarcoma tumor type after intraperitoneal administration of 50 mg/kg dose given twice daily for 8 days; type: functional; conditions: ip, 192 h
# In short: (§1)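 6C3HED lymphosarcoma: 1–2 mm³ fragments implanted sc by trocar in the axilla of syngeneic C3H mice. Dosing ip twice daily for 8 days, starting 24 h after implant. One day after the last dose, tumor volume was taken as L(W²)/2 and compared with controls to give % inhibition. Deaths over group size were recorded.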
# [7] = In vivo antitumor activity against […] tumor type after intraperitoneal administration of 100 mg/kg dose given once daily for 10 days; type: functional; conditions: ip, 240 h
# In short: (§2)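 C3H mammary adenocarcinoma fragments (1–2 mm³) were trocar-implanted sc axillary in syngeneic C3H mice. Treatment was ip once daily for 10 days, beginning 24 h post-implant. Tumor width and length were measured one day after the final dose, with V = L(W²)/2. Growth inhibition was calculated against untreated controls, and toxicity/total was noted.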
# Mus musculus [8] = test: In vivo antitumor activity against lymphosarcoma tumor type was expressed as toxic deaths/total treated mice at 50 mg/kg dose given twice daily for 8 days; 0/10; type: ADME, organism-based; set-up: dose 50 mg/kg; conditions: 192 h
# [9] = In vivo antitumor activity against lymphosarcoma tumor type after intraperitoneal administration of 200 mg/kg dose given twice daily for 8 days; type: functional; conditions: ip, 192 h; in short: as §1
# [10] = In vivo antitumor activity against C3H mammary tumor type after intraperitoneal administration of 400 mg/kg dose given once daily for 10 days; conditions: ip, 240 h
# [11] = In vivo antitumor activity against […] tumor type after intraperitoneal administration of 200 mg/kg dose given once daily for 10 days; type: functional; conditions: ip, 240 h; in short: as §2
# Mus musculus [12] = test: In vivo antitumor activity against C3H mammary tumor type was expressed as toxic deaths/total treated mice at 400 mg/kg dose given once daily for 10 days; 2/10; conditions: 240 h
# [13] = In vivo antitumor activity against […] tumor type after intraperitoneal administration of 50 mg/kg dose given once daily for 10 days; type: functional; conditions: ip, 240 h; in short: as §2
# [14] = In vivo antitumor activity against 6C3HED tumor type after intraperitoneal administration of 400 mg/kg; type: functional; conditions: ip; in short: as §1
# Mus musculus [15] = test: In vivo antitumor activity against […] tumor type was expressed as toxic deaths/total treated mice at 50 mg/kg dose given once daily for 10 days; 2/10; type: ADME, organism-based; set-up: dose 50 mg/kg; conditions: 240 h
# Mus musculus [16] = test: In vivo antitumor activity against 6C3HED tumor type was expressed as toxic deaths/total treated mice at 400 mg/kg dose; 2/10; type: ADME, organism-based; set-up: dose 400 mg/kg
# Mus musculus [17] = test: In vivo antitumor activity against […] tumor type was expressed as toxic deaths/total treated mice at 200 mg/kg dose given once daily for 10 days; 0/10; type: ADME, organism-based; set-up: dose 200 mg/kg; conditions: 240 h
# Mus musculus [18] = test: In vivo antitumor activity against […] tumor type was expressed as toxic deaths/total treated mice at 100 mg/kg dose given once daily for 10 days; 1/10; type: ADME, organism-based; set-up: dose 100 mg/kg; conditions: 240 h
# [19] = In vivo antitumor activity against lymphosarcoma tumor type after intraperitoneal administration of 100 mg/kg dose given twice daily for 8 days; type: functional; conditions: ip, 192 h; in short: as §1
compound,measurement,setting,value
Nc1nc(N)c(CCCCc2ccc(C(=O)N[C@@H](Cc3ccccc3)C(=O)O)cc2)c(O)n1,IC50,CCRF-CEM [1],> 44500 nM
Nc1nc(N)c(CCCCCCCCCC(=O)N[C@@H](CCC(=O)O)C(=O)O)c(O)n1,IC50,CCRF-CEM [1],> 47100 nM
Cc1nc(N)[nH]c(=O)c1CCCCc1ccc(C(=O)N[C@@H](CCC(=O)O)C(=O)O)cc1,IC50,CCRF-CEM [1],2330 nM
Nc1nc(N)c(CCCCc2ccc(C(=O)N[C@@H](CC(=O)O)C(=O)O)cc2)c(O)n1,IC50,CCRF-CEM [1],> 48000 nM
Nc1nc(N)c(CCCCc2ccc(C(=O)N[C@@H](CCC(=O)O)C(=O)O)s2)c(O)n1,IC50,CCRF-CEM [1],59 nM
Nc1nc2c(c(=O)[nH]1)C[C@@H](CCc1ccc(C(=O)N[C@@H](CCC(=O)O)C(=O)O)cc1)CN2 [LOMETREXOL],IC50,CCRF-CEM [1],16 nM
Nc1nc(O)c(CCCCc2ccc(C(=O)N[C@@H](CCC(=O)O)C(=O)O)cc2)c(O)n1,IC50,CCRF-CEM [1],39800 nM
Nc1nc(N)c(CCCNc2ccc(C(=O)N[C@@H](CCC(=O)O)C(=O)O)cc2)c(O)n1,IC50,CCRF-CEM [1],198 nM
same,Inhibition,CCRF-CEM [2],77%
same,Inhibition,CCRF-CEM [3],55%
same,Inhibition,CCRF-CEM [4],0%
Nc1nc(N)c(CCCCc2ccc(C(=O)N[C@@H](CCC(=O)O)C(=O)O)cc2)c(=O)[nH]1 [DIDEAZAACYCLOTETRAHYDROFOLIC ACID],IC50,CCRF-CEM [1],132 nM
same,Toxicity,Mus musculus [5],0
same,inhibition in vivo at 50 mg/kg,[6],44%
same,inhibition in vivo at 100 mg/kg,[7],37%
same,Inhibition,CCRF-CEM [2],80%
same,Toxicity,Mus musculus [8],0
same,inhibition in vivo at 200 mg/kg,[9],92%
same,inhibition in vivo at 400 mg/kg,[10],78%
same,inhibition in vivo at 200 mg/kg,[11],36%
same,Toxicity,Mus musculus [12],2
same,inhibition in vivo at 50 mg/kg,[13],17%
same,inhibition in vivo at 400 mg/kg,[14],100%
same,Toxicity,Mus musculus [15],2
same,Toxicity,Mus musculus [16],2
same,Toxicity,Mus musculus [17],0
same,Inhibition,CCRF-CEM [3],0%
same,Inhibition,CCRF-CEM [4],0%
same,Toxicity,Mus musculus [18],1
same,inhibition in vivo at 100 mg/kg,[19],66%
Nc1nc(N)c(CCCCc2csc(C(=O)N[C@@H](CCC(=O)O)C(=O)O)c2)c(O)n1,IC50,CCRF-CEM [1],142 nM
Nc1nc(N)c(CCCCc2ccc(C(=O)N[C@@H](CCC(=O)O)C(=O)O)cc2)c(N)n1,IC50,CCRF-CEM [1],42 nM
